ChEMBL document CHEMBL3822448, “The chemical synthesis and preliminary biological studies of phosphodiester and phosphorothioate analogues of 2-methoxy-lysophosphatidylethanolamine” (2016)
The source made the active and inactive calls. The calls are words filed in the database; no cut-off is given here.

Key:
PC-3 [1] = experiment: Cytotoxicity against human PC3 cells assessed as reduction in cell viability at 5 uM after 24 to 48 hrs by resazurin-based prestoblue assay; type: functional
In short: (§1)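 PC3 human prostate cancer cells (express LPA1 receptor) seeded at 5,000/well, cultured 24 and 48 h, then treated with LPE analogues at 5, 10, 25 or 50 μM for 24 or 48 h. Viability read with resazurin-based PrestoBlue reagent and expressed as % of untreated control (100%). Means ± SD of at least three independent experiments; P < 0.05 versus control.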

[2] = (§2) Cytotoxicity against human PC3 cells assessed as reduction in cell viability at 25 uM after 48 hrs by resazurin-based prestoblue assay; type: functional, PC-3; in short: as §1
[3] = (§3) Cytotoxicity against human PC3 cells assessed as reduction in cell viability at 50 uM after 48 hrs by resazurin-based prestoblue assay; type: functional, PC-3; in short: as §1
PC-3 [4] = experiment: Cytotoxicity against human PC3 cells assessed as reduction in cell viability at 10 uM after 24 to 48 hrs by resazurin-based prestoblue assay; type: functional; in short: as §1
[5] = Cytotoxicity against human PC3 cells assessed as reduction in cell viability at 10 uM after 24 hrs by resazurin-based prestoblue assay; type: functional, PC-3; in short: as §1
[6] = (§4) Cytotoxicity against human PC3 cells assessed as reduction in cell viability at 10 uM after 48 hrs by resazurin-based prestoblue assay; type: functional, PC-3; in short: as §1
PC-3 [7] = experiment: as §4; type: functional; in short: as §1
PC-3 [8] = experiment: as §2; type: functional; in short: as §1
PC-3 [9] = experiment: as §3; type: functional; in short: as §1
PC-3 [10] = experiment: Cytotoxicity against human PC3 cells assessed as reduction in cell viability at 50 uM after 24 to 48 hrs by resazurin-based prestoblue assay; type: functional; in short: as §1

With `CCCCCCCCCCCCCCCC(=O)OCC(COP(=O)(S)OCCN)OC` (configuration not stated) the Activity (PC-3 [1]) was “inactive”, the Activity [2] was 79.1% and the Activity [3] was 70%. The Activity (PC-3 [4]) was “inactive”.
In the case of `CCCCCCCCCCCCCC(=O)OCC(COP(=O)(O)OCCN)OC` (racemic), the Activity [5] was 68.2%, the Activity [6] was 59.8% and the Activity [2] was 22.7%. The Activity [3] was 6.3%.
With `CCCCCCCC/C=C\CCCCCCCC(=O)OCC(COP(=O)(O)OCCN)OC` (mixture of isomers) the Activity (PC-3 [1]) was “inactive”, the Activity (PC-3 [7]) was “Active” and the Activity (PC-3 [8]) was “Active”. The Activity (PC-3 [9]) was “Active” and the Activity (PC-3 [4]) was “inactive”.
With `CCCCCCCCCCCCCC(=O)OCC(COP(=O)(S)OCCN)OC` (mixture of isomers) the Activity (PC-3 [1]) was “inactive”, the Activity [2] was 59.8% and the Activity [3] was 43.8%. The Activity (PC-3 [4]) was “inactive”.
With `CCCCCCCCCCCCCCCC(=O)OCC(COP(=O)(O)OCCN)OC` (racemic) the Activity (PC-3 [1]) was “inactive”, the Activity [6] was 78.8% and the Activity [2] was 49.5%. It also gave an Activity [3] of 24.9%.
For `CCCCCCCCCCCCCCCCCC(=O)OCC(COP(=O)(O)OCCN)OC` (racemic), the Activity (PC-3 [1]) was “inactive”, the Activity (PC-3 [7]) was “Active” and the Activity (PC-3 [8]) was “Active”. The Activity (PC-3 [9]) was “Active” and the Activity (PC-3 [4]) was “inactive”.
For `CCCCCCCCCCCCCCCCCC(=O)OCC(COP(=O)(S)OCCN)OC` (mixture of isomers), the Activity (PC-3 [1]) was “inactive”, the Activity (PC-3 [10]) was “inactive” and the Activity (PC-3 [4]) was “inactive”.
In the case of `CCCCCCCC/C=C\CCCCCCCC(=O)OCC(COP(=O)(S)OCCN)OC` (mixture of isomers), the Activity (PC-3 [1]) was “inactive”, the Activity (PC-3 [10]) was “inactive” and the Activity (PC-3 [4]) was “inactive”.
